# NALP3 yeast inh: NALP3 inflammasome inhibitors in reconstituted yeast, primary screen, luminescence, uHTS; Yeast reconstituted NLRP3/ASC/caspase-1, beta-gal luminescence, 24 h; inhibition, % at 10 µM; hit rate 0.39% among 330,000; AID 2825, 2010;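 active = inhibition of 50% or more; inactive = inhibition below 50%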;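 also: plate controls were induced DMSO wells for no effect and uninduced yeast grown without galactose for full effect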
# A1 inh: caspase 3/7 activation in MEF A1-2A-BIM cells, primary screen, A1 inhibitor project, cell-based, luminescence, HTS; Caspase-Glo 3/7 luminescence, 3 h; percent of clofoctol response, vehicle zero; caspase activation, % (concentration not given with the values); hit rate 0.066% among 330,000; AID 2462, 2010;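 active = over half of replicate activation scores above 10%, or exactly half above 10 with the replicate mean above 10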
# T cell HTS: modulators of CD8 T cell-vesicle binding, primary screen, mouse 2C CD8+ T cells, flow cytometry. 2C CD8+ T cell-vesicle binding; active compounds read low. hit rate 0.068% among 330,000. response (vesicle binding), % at 7 µM. AID 2052, 2009;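 active = response, share of CD8 T cells binding vesicles, and their 90th percentile fluorescence all below set limits, cut at about 80% in these data, passing the limit was not always enough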;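 also: values below 100% mean blocked vesicle binding to the CD8+ T cells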
#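 material = purified 2C TCR transgenic mouse naive CD8+ T cells | controls = Unloaded micro-vesicles (low), QL9 vesicles with 0.7% DMSO (high) | detection = cytometric PE anti-B7-1 and Alexa647 anti-CD8 signals after 1% paraformaldehyde fixation | incubation = binding step 1.5 h, 37 °C, antibody labelling 20 min, ice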
# NALP1 inh: NALP1 inflammasome inhibitors in reconstituted yeast, colorimetric, S. cerevisiae, triplicate retest | inhibition, % at 10 µM | S. cerevisiae NALP1/ASC/caspase-1 growth, X-gal OD620, 72 h | hit rate 0.61% among 280,000; in the data active = inhibition mostly above about 24%, no sharp cut-off; inactive = mostly below about 32%
# NALP3 yeast conf: NALP3 inhibitors retested in yeast, confirmation, luminescence, single concentration; inhibition, % at 10 µM; yeast expressing human NALP3; shares compounds with NALP3 yeast inh; hit rate 81% among 1,300; AID 435006, 2010; in the data active = inhibition above about 48%
# Casp1 ASC ctr: CASP1-PYCARD signaling inhibition in yeast, confirmatory test, counterassay for NLRP3 inhibitor program, one-dose. inhibition, % at 10 µM. hit rate 66% among 1,000. yeast expressing Caspase-1-ASC, luminescence counter screen. shares compounds with NALP3 yeast inh
# NALP3 retest: NALP3 inhibitors in yeast, repeat test, confirmation, luminescence, single concentration, retest | shares compounds with NALP3 yeast inh | yeast expressing human NALP3, luminescence read-out | inhibition, % at 10 µM | hit rate 53% among 1,000
# * = called active by the depositor; . = no result shown. Compounds with a hit are over-represented: about 1% of the library has one in this group of screens. Rule as the data show it, unless noted: active = inhibition above about 50%; inactive = the rest.
SMILES,NALP3 yeast inh,A1 inh,T cell HTS,NALP1 inh,NALP3 yeast conf,Casp1 ASC ctr,NALP3 retest
CSc1nnc(Cc2cc(=O)[nH]c(=O)[nH]2)n1-c1cc(C)ccc1C,7,1,210,27,.,.,.
CCCCC(CC)CN=C(N)NC(N)=NCCCCCCN=C(N)NC(N)=NCC(CC)CCCC (stereo not given),97*,0,475,.,95*,86*,94*
CCC(=O)N1CCN(c2ccc(NC(=O)c3ccc(N4CCCC4)c([N+](=O)[O-])c3)cc2)CC1,2,0,244,14,.,.,.
Oc1ccccc1-c1cc(-c2ccccc2)no1,55*,-13,193,18,60*,59*,56*
CCOc1ccc(NC(=O)Nc2ccon2)cc1,21,0,0,28,.,.,.
O=C(Nc1cc(Cl)ccc1-n1cncn1)c1cc(F)c(F)c(F)c1F,11,-1,540,.,.,.,.
CCOc1ccccc1N1CCN(S(=O)(=O)c2ccc(F)c(F)c2)CC1,37,0,463,40*,.,.,.
CCOc1ccccc1Oc1coc2cc(OCC(=O)O)ccc2c1=O,-4,0,204,18,.,.,.
CNc1nc(SCc2ccccc2Cl)nc2c1CCCC2,98*,1,360,112*,99*,98*,98*
COC(=O)COc1ccc(-c2ccc(F)cc2)cc1C=O,56*,1,719,21,55*,58*,28
COc1cc(C(=O)Nc2nnc(-c3sccc3C)s2)cc(OC)c1OC,22,0,80*,-5,.,.,.
Cc1ccc(NC(N)=S)cc1C,18,0,288,1,.,.,.
Cn1ncc2c(O/N=C(\N)c3ccc(C(C)(C)C)cc3)ncnc21,54*,1,501,.,78*,82*,67*
Clc1ccc(CO/N=C2\CCCc3nonc32)cc1,38,-1,132,40,.,.,.
CCc1ccc(CNC(=O)CCC(=O)N2Cc3cccc(OC)c3Oc3ncccc32)cc1,1,-1,590,13,.,.,.
Cc1cc(NC(=O)COc2ccccc2C(N)=O)no1,-3,-3,420,.,.,.,.
COC(=O)C1CCN(C(=O)CN2C(=O)NC(CC(C)C)C2=O)CC1 (stereo not given),-7,0,283,.,.,.,.
CC(Sc1nc(C(F)(F)F)nc2ccccc12)C(=O)NC1CCCC1 (stereo not given),52*,.,.,.,36,.,.
CS(=O)(=O)c1ncc(Cl)c(C(=O)Nc2ccc(N3CCOCC3)cc2)n1,-5,3,350,.,.,.,.
O=C1/C(=C/c2cccs2)SC(=S)N1c1cccc(O)c1,81*,0,277,-3,88*,94*,88*
O=C(CSc1nnnn1-c1ccc(Cl)cc1)N1CCc2ccccc2C1,56*,0,558,-1,70*,78*,85*
COc1cc(Cl)c(S(=O)(=O)N2CCCC2)cc1Cl,66*,0,296,1,70*,.,.
CCOc1ccc(C(=O)Nc2ccccc2CC)cc1[N+](=O)[O-],53*,0,199,36,60*,53*,55*
COCCCNCCCOc1ccc(Cl)cc1Br,11,1,288,19,.,.,.
CN(C)c1ncc(CN2CCC(CO)(CCCc3ccccc3)CC2)s1,70*,0,111,6,25,.,.
SMILES,NALP3 yeast inh,A1 inh,T cell HTS,NALP1 inh,NALP3 yeast conf,Casp1 ASC ctr,NALP3 retest
CC(C)C(=O)N1CCC2(CC1)Oc1ccc(F)cc1C(=O)C21CC(c2cccnc2)=NO1 (stereo not given),-3,.,.,-86,.,.,.
CC(C)(C)[C@H]1C=C(C(=O)Nc2ccccc2)O[C@@H](OCc2ccc(CO)cc2)C1,53*,0,292,12,59*,61*,53*
O=C(Nc1ccc2c(c1)OCCO2)c1cccc(Cl)c1,53*,-8,335,17,70*,46,42
O=C(NNC(=O)c1ccccc1F)c1ccc(-c2ccc(Cl)cc2)o1,54*,0,280,.,59*,8,49
Cc1cc(C)cc(OCC(=O)NCCc2nc3ccccc3[nH]2)c1,-1,0,452,4,.,.,.
Cc1cc(C(=O)Nc2ccc(Br)cn2)sc1C,59*,-6,250,.,61*,57*,56*
CNc1nc(N)c([N+](=O)[O-])c(Nc2cccc(Cl)c2)n1,60*,0,281,6,66*,.,.
CCOC(=O)c1ccc2nc3c(cc2c1)CCS3,56*,-2,486,-8,66*,66*,46
Cc1ccc(-n2c(=O)c(C#N)cc3c(=O)n4cccc(C)c4nc32)cc1,13,-1,493,37*,.,.,.
N#C/C(=C\c1ccc(F)c(Br)c1)C(=O)NC1CC1,12,0,282,2,.,.,.
CC(C)Cc1nnc(NC(=O)CCC(=O)NC2CC2)s1,14,1,411,38*,.,.,.
O=C(Nc1cccc(Cl)c1)c1cc(N=Nc2ccc([N+](=O)[O-])cc2Cl)ccc1O,57*,1,240,-8,86*,42,56*
O=C(CSc1nc2cc(Cl)ccc2o1)Nc1ccc(N2CCOCC2)cc1,2,.,350,11,.,.,.
S=C(NCCSCc1ccc(Cl)c(Cl)c1)Nc1ccccc1,62*,1,544,.,71*,58*,39
CCc1ccccc1NC(=O)c1cnn(-c2ccccc2)c1C,52*,1,350,22,74*,61*,56*
COc1cccc(NC(=O)c2ccc3c(c2)OCCO3)c1,25,.,.,6,.,.,.
Cc1ccc2c(c1)/C(=N/OS(=O)(=O)c1ccccc1)CCS2,8,0,359,.,.,.,.
CC(C)COc1ccc(C(=O)CCN2CCCCC2)cc1,9,0,209,15,.,.,.
CCC(=O)N1CCc2cc(S(=O)(=O)NCCC(=O)Nc3cc(C)cc(C)c3)ccc21,15,0,323,11,.,.,.
CCc1cccc(OCC(=O)Nc2cc(Cl)ccc2-n2cncn2)c1,25,-1,247,.,.,.,.
CCOC(=O)Cc1csc(NC(=O)c2cccc([N+](=O)[O-])c2)n1,59*,-1,333,22,76*,69*,51*
c1ccc(N2CCN(c3nc4cc5c(cc4s3)OCO5)CC2)cc1,21,-3,188,37,.,.,.

# Assay outcomes from PubChem BioAssay.
